Measured values pooled from the literature.
Target: Dual specificity tyrosine-phosphorylation-regulated kinase 1A (DYRK1A, Homo sapiens, UniProt Q13627)

Compound	assay	conditions	quantity	value
COc1ncccc1-c1cnn2ccc(N3CCN(C(=O)OC(C)C)CC3)nc12	binding, competition with immobilised ligand	1 µM	remaining binding	95%
CC(C)(C)c1cc(C=C(C#N)C#N)cc(Br)c1O	enzyme activity, inhibitor	0.5 µM	remaining activity	95.4%
Cn1cc(-c2cccc(N3CCc4c(sc5c4CC(C)(C)C5)C3=O)c2CO)cc(Nc2ccncn2)c1=O	enzyme activity, inhibitor	1 µM	inhibition	5%
Cn1cncc1[C@](O)(COc1ccc(C#N)cc1-c1ccc(OC(F)(F)F)cc1)c1ccc(C#N)cc1	cell-free assay, competition with immobilised ligand	1 µM	remaining binding	81%
Nc1ncc(-c2nc(N3CCOCC3)nc(N3CCOCC3)n2)c(C(F)F)n1	cell-free assay, competition with immobilised ligand	10 µM	remaining binding	48%
Cc1nn(C)cc1-c1nc2c(N3CCN(Cc4ccc(Cl)cc4)CC3)c(Cl)cnc2[nH]1	binding, competition with immobilised ligand	1 µM	remaining binding	82%
Cn1cc(-c2cc(F)cc(N3CCn4c(cc5c4CCCC5)C3=O)c2CO)cc(Nc2ccc(N3CCN(C4COC4)CC3)cn2)c1=O	enzyme activity, inhibitor	0.1 µM	inhibition	4%
O=c1[nH]c2ccccc2n1C1CCN(Cc2ccc(-c3[nH]c4cc5ncnc5cc4nc3-c3ccccc3)cc2)CC1	cell-free assay	0.5 µM	remaining signal	101%
N#CC1(c2ccccn2)CCN(Cc2cc(C(=O)O)c(=O)n3ccccc23)CC1	cell-free assay, competition with immobilised ligand	1 µM	remaining binding	97%
COc1cc(Nc2ncc(F)c(Nc3ccc4c(n3)NC(=O)C(C)(C)O4)n2)cc(OC)c1OC	binding, competition with immobilised ligand	10 µM	inhibition	91%
